Compound activity (PubChem)
Only some compounds are listed: those with a hit (about 2.4% of all), similar ones and a draw of the others.
ARNT-TACC3 inh = disrupts binding between human ARNT and TACC3; inhibition, % at 9.99 µM; Q9Y6A5; 0.66% of 390,000 active; AID 623870; AlphaScreen His-ARNT PAS-B/GST-TACC3 binding, luminescence; TACC3 fragment carries E629A point mutation;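 active = mean inhibition of replicates at least 50% and at least half of replicates each reaching 50%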;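 note: 0% = complete ARNT plus TACC3 wells and 100% = ARNT alone without TACC3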
PGC1a acetyl inh = lowers PGC1a acetylation signal in U2OS cells; 0.17% of 350,000 active; inhibition, % at 15.6 µM; AlphaScreen anti-acetyl-lysine; with virally co-expressed GCN5 acetyltransferase;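 active = every replicate shows inhibition of at least 40%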;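 note: 0% = neutral control wells and 100% = positive control wells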
CASP6 VEID inh = blocks human caspase-6 cleavage activity | P55212 | 0.53% of 350,000 active | purified caspase-6, Z-VEID-R110 cleavage fluorescence | AID 686996 | inhibition, % at 12.5 µM;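 active = mean inhibition across replicates at least about 35%, with every replicate also reaching that limit, limit read from the data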;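 note: 0% = median of neutral control wells and 100% = no fluorescence left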
Target sequence (P55212 24-179 limits assumed): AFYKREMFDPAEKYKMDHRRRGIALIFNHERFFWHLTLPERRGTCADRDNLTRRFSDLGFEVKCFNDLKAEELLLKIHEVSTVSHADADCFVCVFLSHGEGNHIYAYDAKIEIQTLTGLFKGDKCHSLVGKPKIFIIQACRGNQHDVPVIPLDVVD
Target sequence (P55212 194-293 limits assumed): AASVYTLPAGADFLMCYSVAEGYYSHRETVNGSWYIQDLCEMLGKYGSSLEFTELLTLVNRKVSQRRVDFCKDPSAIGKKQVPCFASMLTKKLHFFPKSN
Ecoli rRNA inh = inhibitors of bacterial rRNA selective over humanized ribosomes; E. coli WT GFP vs humanized-ribosome RFP mutants, fluorescence, 24 h; stronger effect = lower value; DMSO median 0, no signal -100; AID 720706; GFP signal change (wild-type ribosome), % (concentration not given with the values); 1.6% of 350,000 active;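 active = significant combined selectivity score with lowered wild-type GFP, culture density cut under 30%, mutant RFP and density less affected; inactive = any of these conditions unmet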
S100A4 MyoIIA = S100A4-myosin IIA interaction inhibition; inhibition, % at 10.7 µM; AID 652163; P26447; S100A4/TAMRA-MyoIIA peptide fluorescence polarization; 0.14% of 360,000 active;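 active = mean inhibition of at least 70% across replicates, with every replicate also reaching that level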
Target sequence (P26447 whole entry, looked up): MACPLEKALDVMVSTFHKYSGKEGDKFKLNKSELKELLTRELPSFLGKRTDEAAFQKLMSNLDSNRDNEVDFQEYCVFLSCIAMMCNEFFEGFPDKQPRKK
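Material: human S100A4 monomer with TAMRA-labelled myosin IIA peptide; buffer or medium: HEPES pH 7.2 with CaCl2, KCl, NaCl, DTT, Triton; compound dosing: one concentration per compound; schedule: 5 min incubation before reading; benchmarks: neutral control DMSO, positive control TFP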
ERAP1 HTS inh = ERAP1 (human) enzyme inhibition; 0.15% of 340,000 active; inhibition, % at 10.7 µM; recombinant ERAP1, Leu-AMC fluorescence, 60 min; AID 652197; Q9NZ08;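 active = mean replicate inhibition of at least 30%, or all replicates individually reaching that 30% level; inactive = mean below 30% and not every replicate reaching it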;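 note: 0% = neutral control wells and 100% = L-leucinethiol positive control wells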
Active calls of the source: *; nt = not tested or not shown; + = active, no number.

SMILES	ARNT-TACC3 inh	PGC1a acetyl inh	CASP6 VEID inh	Ecoli rRNA inh	S100A4 MyoIIA	ERAP1 HTS inh
CCNC(=S)SCCOc1ccccc1C	-11	nt	-3	-34*	-2	1
CCOC(=O)C1=C(COC(=O)c2ccc([N+](=O)[O-])o2)NC(=O)NC1C (stereo not drawn)	28	-6	43*	-12	-2	0
FC(F)(F)c1ccccc1NC(=S)Nc1cccc2cnccc12	10	nt	37*	19	-1	-4
CCOC(=O)C1=C2c3cc(OC)c(OC)cc3CC(C)(C)N2C(=O)C1=O	13	-18	3	-3	-5	2
Cc1cccc(NC(=O)/C(C#N)=C/c2ccccc2O)n1	-1	nt	0	0	0	3
COc1ccc2c3c(n(C)c2c1)[C@@H](CO)N(C(=O)Nc1ccc(F)cc1)CC31CN(C)C1	nt	nt	nt	-1	nt	nt
CC(C)(C)c1ccc(CCC2OCC(C[N+]3(C)CCOCC3)O2)cc1 (stereo not drawn)	4	73*	-5	4	-4	104*
Cc1nc(NC(=O)COC(=O)/C=C/c2ccco2)c(Cl)cc1Cl	nt	nt	50*	5	-16	-1
Cc1cccc2c1-c1sc(C(=O)N3CCCCC3)cc1CO2	5	7	1	-55	-5	nt
COC(=O)C1=C(C)N(Cc2ccc(F)cc2)C(=S)NC1c1cccc(OC)c1 (stereo not drawn)	nt	nt	-4	-22*	-2	-5
Cc1ccccc1S(=O)(=O)N[C@@H]1CC[C@@H](CCNS(=O)(=O)c2cccc(F)c2)O[C@@H]1CO	-4	6	-1	-1	-5	-5
COC(=O)C(Cc1csc2ccc(Cl)cc12)NC(=O)c1ccc(Cl)cc1 (stereo not drawn)	-3	nt	-2	-16*	0	3
CC(C)C#Cc1cnc2c(c1)C(=O)N([C@@H](C)CO)C[C@@H](C)[C@H](CN(C)C(=O)Nc1cccc(F)c1)O2	21	-2	-1	3	3	3
O=C1[C@H]2[C@@H](c3ccc(C(F)(F)F)cc3)N[C@]3(CCCN(CC4CCCCC4)C3=O)[C@H]2C(=O)N1Cc1ccccc1	nt	-15	4	2	7	1
O=C(CSc1nc2ccccc2n1CCc1ccccc1)c1ccc(O)c(O)c1	7	5	70*	-51	-5	1
O=C(CN1C(=O)NC2NC(=O)NC21)N/N=C/c1ccccc1O (stereo not drawn)	66*	0	-2	3	-9	-2
O=C(CCCCCN1C(=O)[C@@H]2Cc3ccccc3CN2C1=O)Nc1cccc(F)c1	2	nt	2	-35*	-4	3
Cc1cc(NC(=O)CSc2nnc(-c3ccco3)o2)no1	59*	nt	5	12	0	0
CC(C)CN(C(=O)COC(=O)c1cccs1)c1c(N)n(Cc2ccccc2)c(=O)[nH]c1=O	nt	11	-3	2	-6	3
Cn1nc(-c2ccc(Cl)cc2)cc1NC(=O)Nc1ccccc1	-6	nt	-2	-44*	-8	-1
c1csc(-c2nn3c(Cn4cnc5ccccc54)nnc3s2)c1	-4	2	nt	nt	nt	nt
COC(=O)C1=C(C)Nc2nc(-c3ccccc3)nn2C1c1ccc(C)o1 (stereo not drawn)	nt	-12	0	-22*	-4	nt
Nc1nc(NC(=O)/C=C\C(=O)O)nn1-c1ccccc1	74*	5	9	19	3	2
O=C(C[n+]1cccc(CNC(=O)c2ccc(OC(F)F)cc2)c1)Nc1cccc(C(F)(F)F)c1	10	nt	nt	nt	nt	nt
CC(=O)NC(=S)Nc1sc2c(c1C(N)=O)CCC(C)C2 (stereo not drawn)	-5	nt	4	-28*	0	-3
SMILES	ARNT-TACC3 inh	PGC1a acetyl inh	CASP6 VEID inh	Ecoli rRNA inh	S100A4 MyoIIA	ERAP1 HTS inh
O=C(Nc1cccc(F)c1)N1CC(=O)N2[C@H](C1)[C@H](c1ccc(C#Cc3cccnc3)cc1)[C@@H]2CO	nt	21	1	-2	-8	2
C[n+]1c(-c2ccccc2)cc2c(=Cc3ccc([N+](=O)[O-])cc3)c3ccccc3n21	14	nt	83*	-18	-5	5
Cc1ccc(NCC(=O)N/N=C/c2cccc(Br)c2)cc1	-5	5	5	-23*	-7	-2
COCC(=O)Nc1ccc2c(c1)OC[C@H](C)N(C(=O)c1ccccc1)C[C@H](C)[C@@H](OC)CN(C)C2=O	-1	-14	nt	2	-9	1
CCCCn1c(N)c(S(=O)(=O)c2ccc(C)cc2)c2nc3ccccc3nc21	12	-19	0	-7	-12	7
COc1ccc(CCN(C)C(=O)c2cnc(C)cn2)cc1OC	+	11	5	14	8	-1
COc1cc(-c2nc3cnccn3c2Nc2ccc(C)cc2)ccc1O	-7	-9	4	-41*	-7	-1
O=C(O)CCCN1C(=O)/C(=C\c2ccccc2OCc2ccccc2)SC1=S	0	nt	20	-38	-4	-3
CCCC#Cc1cnc2c(c1)C(=O)N([C@@H](C)CO)C[C@H](C)[C@@H](CN(C)C(=O)NC1CCCC1)O2	1	12	1	2	15	-2
CC(=O)Nc1ccc2c(c1)C(=O)N(C)C[C@@H](C)[C@H](CN(C)C(C)=O)O2	nt	nt	nt	2	nt	nt
O=C(NCc1ccccc1)c1ccc2nc(-c3ccco3)c(-c3ccco3)nc2c1	4	-7	nt	nt	nt	nt
CO[C@@H]1CN(C)C(=O)c2ccc(NC(=O)C3CCOCC3)cc2OC[C@H](C)N(C(C)=O)C[C@H]1C	-29	3	-3	4	2	-1
O=C(CCC(=O)N1CCN(c2ccc(F)cc2)CC1)N1CCN(c2ccc(F)cc2)CC1	0	2	-3	-21*	-2	0
COc1ccccc1NC(=O)c1cc[n+](C)cc1	-2	3	-4	12	-3	103*
Cc1cc(C)c2c(N)c(S(=O)(=O)c3ccccc3)sc2n1	-2	-8	nt	nt	nt	nt
CCOC(=O)c1c(NC(=O)c2nn(CC)cc2Br)c(C#N)nn1-c1ccccc1	-2	-14	nt	nt	nt	nt
Fc1ccc(C(CCNCc2ccccn2)c2ccc(Cl)cc2)cc1 (stereo not drawn)	48*	nt	nt	nt	nt	nt
CCS(=O)(=O)Nc1ccc2c(c1)C(=O)N(C)[C@@H]1CC[C@@H](CC(=O)NC)O[C@@H]1CO2	-11	1	1	-1	67	-2
CSCCC(NS(=O)(=O)c1ccccc1)C(=O)OCc1cc(=O)oc2cc(O)ccc12 (stereo not drawn)	7	6	-2	-22*	1	-3
CCCC(=O)Nc1ccc2c(c1)C(=O)N(C)C[C@H](OC)[C@H](C)CN(Cc1ccccc1)[C@H](C)CO2	11	4	-8	1	96*	-5
